This is a sample that favours compounds with a hit; in the whole collection about 4.9% have one here.
NPY Y1 blocker: NPY-Y1 (human) receptor antagonism; HEK293-CNG Y1 cells, membrane potential fluorescence; NPY at EC95, then isoproterenol; inhibition, % at 3.6 µM; P25929; actives 1% (n = 200,000);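 active = inhibition above the campaign mean inhibition of all tested compounds plus 3 SD, cut at about 20% in these data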;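 also: 0% = DMSO wells given NPY plus isoproterenol and 100% = isoproterenol alone without NPY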
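Material: HEK293 Y1/CNG channel cell line | Also added: NPY (25 nM), isoproterenol (1 µM), Ro 20-1724 (25 µM) | Compound: One concentration, 3.6 µM, in 0.4% DMSO | Schedule: 3 h dye uptake, 1 h room-temperature compound, 45 min post-isoproterenol | Signal: Membrane-potential fluorescent dye readout | Read-out: % inhibition of NPY effect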
WT yeast gro inh: growth inhibition of WT yeast, mitochondrial fusion screen | inhibition, % at 10 µM | AID 1362 | actives 2.1% (n = 190,000) | mitochondrial fusion phenotypic screen, WT strain; in the data active = inhibition above about 58%; tested in S. cerevisiae
RAM network inh: yeast RAM network inhibition | S. cerevisiae dse1pr::URA3 reporter, 5-FOA growth OD615, 2 d; analog-sensitive cbk1-as2 kinase mutant strain | inhibition, % at 50 µM | actives 1.8% (n = 190,000);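 active = inhibition above a set limit, 3 SD over mean compound inhibition, cut at about 8.4% in these data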;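 also: 0% = DMSO-only wells with no growth and 100% = 10 µM 1-NA-PP1 full growth; inhibition rescues growth on 5-FOA so higher OD means more RAM inhibition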
NPY2 pot ag: potentiates or activates human NPY-Y2 receptor | P49146 | cells expressing NPY-Y2, potentiator/agonist read-out | activation, % at 3.6 µM | actives 0.45% (n = 220,000); in the data active = activation above about 27%;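 also: cells stimulated with NPY near EC25 plus isoproterenol at EC100; 0% = vehicle plus submaximal agonist and 100% = vehicle plus saturating agonist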
Target sequence (P49146 whole entry, looked up): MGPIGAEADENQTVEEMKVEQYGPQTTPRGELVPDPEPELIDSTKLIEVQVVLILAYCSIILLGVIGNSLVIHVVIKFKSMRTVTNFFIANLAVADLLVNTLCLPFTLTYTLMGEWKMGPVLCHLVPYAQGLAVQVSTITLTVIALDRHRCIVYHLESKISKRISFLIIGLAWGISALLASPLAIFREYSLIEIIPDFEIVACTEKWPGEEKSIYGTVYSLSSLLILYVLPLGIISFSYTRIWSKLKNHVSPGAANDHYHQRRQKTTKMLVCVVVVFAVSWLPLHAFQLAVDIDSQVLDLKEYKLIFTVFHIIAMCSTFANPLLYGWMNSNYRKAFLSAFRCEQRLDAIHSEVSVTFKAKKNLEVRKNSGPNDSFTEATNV
NPY-Y1 PAM-ag: human NPY-Y1 potentiation or agonism, primary screen | P25929 | NPY-Y1 expressing cells, potentiator/agonist activation | activation, % at 3.6 µM | actives 0.37% (n = 220,000); in the data active = activation above about 33%, passing the limit was not always enough;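 also: cells stimulated with NPY at EC10 then isoproterenol at EC100; 0% = low agonist plus stimulus and 100% = saturating agonist plus stimulus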
NPY Y2 blocker: blocks the human neuropeptide Y Y2 receptor | P49146 | NPY-Y2 expressing cells, antagonist mode | inhibition, % at 2.7 µM | actives 0.99% (n = 140,000);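 also: 0% = vehicle with agonist challenge and 100% = reference antagonist with challenge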
NPY-Y1 ant conf: confirmation of human neuropeptide Y receptor Y1 antagonists. shares compounds with NPY Y1 blocker. HEK293-CNG NPY-Y1, membrane potential fluorescence, cAMP; NPY challenge against isoproterenol-raised cAMP. inhibition, % at 3.6 µM. actives 21% (n = 1,200). AID 1254; in the data active = inhibition above about 20%;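 also: 0% = vehicle with agonist plus stimulus and 100% = stimulus alone without agonist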
NPY2 antag ctr: counter-screen for NPY-Y1 antagonists: human NPY-Y2 antagonism | actives 28% (n = 1,200) | inhibition, % at 3.6 µM | HEK293 NPY-Y2 CNG membrane potential fluorescence; cells given NPY, then isoproterenol | shares compounds with NPY Y1 blocker;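 also: 0% = DMSO with agonist challenge and 100% = reference antagonist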
* = called active by the depositor; · = no result shown; ! = a repeat was not active. Rule as the data show it, unless noted: active = inhibition above about 17%; inactive = the rest.

SMILES	NPY Y1 blocker	WT yeast gro inh	RAM network inh	NPY2 pot ag	NPY-Y1 PAM-ag	NPY Y2 blocker	NPY-Y1 ant conf	NPY2 antag ctr
Cc1ccc(C)c(NC(=O)c2cc(-c3cccnc3)nc3ccccc23)c1	7	-12	1	3	2	·	·	·
CCCCOc1cccc(-c2nnc(N)s2)c1	-3	3	2	0	-20	1	·	·
COC(=O)c1cc(C(=O)c2ccccc2)n2c(=O)/c(=C\N(C)C)sc12	·	·	·	18	13	·	·	·
O=C(Nc1cc(N2CCCCC2)ncn1)c1ccc(F)cc1	2	18	0	3	19	·	·	·
Oc1ccc(-c2[nH]ncc2-c2cnn(-c3ccccc3)c2)c(O)c1	25*	-9	0	11	13	·	12	-1
CCOC(=O)Cc1csc(NC(=S)NC(=O)c2cc(OC)cc(OC)c2)n1	2	-4	1	10	-19	·	·	·
CC(=O)OCC[N+](C)(C)C	27*	5	2	-20	-75	3	29*	18*!
CCOC(=O)c1c(C)[nH]c(C(=O)Cn2nnc(-c3ccccc3Cl)n2)c1C	0	-5	4	-13	3	4	·	·
O=C(C1CC1)N(CCN(Cc1ccccc1)C(=O)C1CC1)Cc1ccccc1	55*	-1	0	-9	-26	16	40*	24*
COc1cc(C)c(NC(=O)C(=S)NCc2ccccc2)cc1C	-4	-11	4	-2	-1	·	·	·
Cc1cc2cc3c(cc2nc1SCC(=O)OC(C)C)OCCO3	6	-8	3	-10	10	8	·	·
Cc1cc(C)cc(OCC(=O)NCc2nc(-c3ccccc3)no2)c1	29*	-17	7	-19	-50	15	15	11
COc1ccc(C)cc1S(=O)(=O)N1CCCCCC1	·	·	·	-30	-19	·	·	·
O=C(COc1ccccc1-c1ccccc1)N/N=C/c1ccncc1	2	15	0	2	4	·	·	·
O=C(Cn1nc(C(F)F)cc1C(F)F)NNC(=S)Nc1ccc(F)cc1	1	-11	2	-7	-5	4	·	·
Cc1ccccc1NC(=S)NC(=O)c1cc(-c2ccccc2)nc2ccccc12	21*	12	4	-83	-90	12	28*	38*
CC(=O)Nc1ccc(S(=O)(=O)N2CCN(CCN3CCOCC3)CC2)cc1Cl	·	·	·	-14	11	·	·	·
CC(Sc1nnc(-c2cc3ccccc3o2)n1-c1ccccc1)C(=O)O (configuration not stated)	-3	-1	1	-11	-37	4	·	·
COc1ccccc1-n1c(-c2ccccc2)c[n+]2c1CCc1ccccc1-2	33*	63*!	1	14	-66	·	21*!	14
COC(=O)[C@@]1(Cc2ccc(OC)cc2)[C@H]2c3cc(C(=O)N(C)C)n(C[C@H](O)CO)c3C[C@H]2CN1C(=O)c1ccccc1	-1	14	-1	4	1	2	·	·
Cc1ccc(-c2nnc(N3CCC(C)CC3)c3ccccc23)cc1C	26*	82*	1	-10	-25	·	9	14
CN1CCC(Oc2ccccc2Sc2ccc(C(F)(F)F)cc2)CC1	30*	73	0	-10	-38	16	8	15
CC(C)N1C(=S)N(Cc2ccco2)C(=O)C1CC(=O)Nc1ccccc1 (configuration not stated)	74*	-10	3	4	7	·	-1	-1
Cc1cc(C)c(NC(=O)c2ccccc2CCc2ccccc2)c(C)c1	15	-7	4	-28	-24	10	·	·
CCOC(=O)C(NC(=O)c1ccccc1Cl)(Nc1ccc(C)c(C)c1)C(F)(F)F (configuration not stated)	-1	28	2	14	0	7	·	·
SMILES	NPY Y1 blocker	WT yeast gro inh	RAM network inh	NPY2 pot ag	NPY-Y1 PAM-ag	NPY Y2 blocker	NPY-Y1 ant conf	NPY2 antag ctr
OC(CNCc1cccc(Cl)c1)c1ccccc1 (configuration not stated)	2	7	1	0	-14	·	·	·
COC(=O)c1[nH]c2c(c1C)C(=O)CCC2	31*	0	0	4	-5	0	-4	2
CCN1C(=O)C(CC(=O)Nc2ccc(OC)cc2)N(CCc2ccccc2F)C1=S (configuration not stated)	·	·	·	15	31	·	·	·
Clc1ccc(-n2cccc2CN2CCc3c([nH]c4ccccc34)C2c2ccccn2)nc1 (configuration not stated)	26*	49	1	-13	-17	·	6	9
Cc1cc(C)n(C(=O)CCC(=O)Nc2ccc(C)c(C)c2)n1	1	-16	1	1	4	0	·	·
CCCCCCCCn1c2c(c(=N)c3ccccc31)CCC2	99*	69	0	-66	-95	·	77*	74*
Cc1onc(-c2ccccc2)c1NC(=O)Nc1c(-c2ccccc2)noc1C	30*	-14	1	5	13	·	7	2
CC1CCN(CCOc2ccccc2-c2ccccc2)CC1	6	11	0	-11	-38	13	·	·
O=C(NC1CCCCC1)C(c1ccc2ncccc2c1)N(Cc1cccs1)C(=O)c1cccs1 (configuration not stated)	32*	-4	-1	3	-10	3	5	6
CCC(Oc1ccc(C)c(C)c1)C(=O)O (configuration not stated)	23*	0	0	-3	-6	6	5	6
Cc1cn(S(=O)(=O)c2ccc(Br)c3ccccc23)cn1	27*	-19	2	-29	-22	7	10	7
CCOCCCNC(=O)Cn1cnc2sc(C)c(S(=O)(=O)N3CCN(c4ncccn4)CC3)c2c1=O	6	20	2	6	-1	·	·	·
Cc1cc(OCC(=O)N2CCc3ccccc3C2)c2c(-c3ccccc3)cc(=O)oc2c1	21*	55	2	-22	0	13	13	11
COc1ccc(OCC(=O)Nc2ccccc2OC)cc1	-1	0	0	6	-4	5	·	·
c1ccc(CNc2ncnc3sc4c(c23)CCCC4)nc1	20	15	3	-22	-4	·	·	·
CCN(Cc1ccccc1)C(c1cccc(C#N)c1)c1nnnn1C(C)(C)C (configuration not stated)	33*	27	3	-14	-14	8	3	5
CN(C)c1ccc(C2CNC(c3ccc(Cl)c([N+](=O)[O-])c3)c3[nH]c4ccccc4c32)cc1 (configuration not stated)	·	·	·	23	34	·	·	·
Cc1cc(C)n(C(=O)C2CCCN2S(=O)(=O)c2ccc(Cl)cc2)n1 (configuration not stated)	25*	26	2	-11	13	-1	-1	1
